Common to all, as to type: functional, cell-based
The test system of one test is KB. Kind of test: Cytotoxicity against human KB cells after 4 days by MTT assay. The note with it: 96 h. The gist of the method:
(§1)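 Panel of nine human cancer lines tested in parallel: BXPC-3 (pancreatic), NCI-446 (lung), MCF-7 (breast), HEPG-2 (liver), A549 (lung), A2780 (ovarian), Bel7402 (liver), HT-29 (colon), and KB (epidermoid carcinoma of nasopharynx). Cells were exposed for 4 days of incubation, viability was read by MTT, and values were expressed as the doses required for the response.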

The next test has as its system HepG2. Briefly: Cytotoxicity against human HepG2 cells after 4 days by MTT assay. Particulars: HepG2, 96 h. The gist of the method:
as §1
On the technique in general: Tetrazolium dyes change colour on reduction, which living cells bring about.

The next test has as its system A2780. Briefly: Cytotoxicity against human A2780 cells after 4 days by MTT assay. The note with it: A2780, 96 h. The gist of the method: as §1
The subject of the next test is Bel-7402. Kind of test: Cytotoxicity against human BEL-7402 cells after 4 days by MTT assay. Particulars: Bel-7402, 96 h. The gist of the method:
as §1

In a further test the test system is A549. Briefly: Cytotoxicity against human A549 cells after 4 days by MTT assay. The note with it: A549, 96 h. The gist of the method:
as §1

The subject of a further test is BXPC-3. Briefly: Cytotoxicity against human BXPC3 cells after 4 days by MTT assay. Particulars: BXPC-3, 96 h. The gist of the method:
as §1

Test [1] can be described thus: Cytotoxicity against human NCI446 cells after 4 days by MTT assay. Particulars: NCI446, 96 h. The gist of the method: as §1
A further test relates to HT-29. Kind of test: Cytotoxicity against human HT29 cells after 4 days by MTT assay. Particulars: HT-29, 96 h. The gist of the method:
as §1

For another test, the system named is MCF7. Kind of test: Cytotoxicity against human MCF7 cells after 4 days by MTT assay. Particulars: MCF7, 96 h. The gist of the method:
as §1

pIC50: −log10 of the molar value.

These results are taken from ChEMBL document CHEMBL1158155, “Novel hexacyclic camptothecin derivatives. Part 1: synthesis and cytotoxicity of camptothecins with an A-ring fused 1,3-oxazine ring” (Bioorg Med Chem Lett, 2008).

As for `CCCN1COc2ccc3nc4c(cc3c2C1)Cn1c-4cc2c(c1=O)COC(=O)[C@]2(O)CC`, the pIC50 (in general, the negative decadic logarithm of the IC50, by convention in mol/L) with KB is 6.17; with HepG2, 8.00; in the test with A2780 it was 7.05; in the test on Bel-7402, 5.84; in the test with A549, 6.96; in the test with BXPC-3, 6.82. Further, the pIC50 is 5.41 in test [1] and 6.74 in the test on HT-29.

Turning to `CCN1COc2ccc3nc4c(cc3c2C1)Cn1c-4cc2c(c1=O)COC(=O)[C@]2(O)CC`, the pIC50 was 6.92 in the test with KB; 7.30 in the test with HepG2; 6.92 in the test with A2780; 6.09 in the test on Bel-7402; 6.68 in the test with MCF7; 6.80 in the test with A549. The pIC50 was 6.72 in the test on BXPC-3, 6.64 in [1] and 6.85 with HT-29.

For the compound `CC[C@@]1(O)C(=O)OCc2c1cc1n(c2=O)Cc2cc3c4c(ccc3nc2-1)OCN(Cc1ccc(OC)cc1)C4`, the pIC50 is 7.10 in the test on KB; 5.83 in the test with HepG2; 4.75 in the test on A2780; 5.02 in the test with Bel-7402; 7.52 in the test on A549; 5.91 in the test with BXPC-3. For the same compound, the pIC50 is 4.25 in test [1] and 5.77 with HT-29.

Consider `CC[C@@]1(O)C(=O)OCc2c1cc1n(c2=O)Cc2cc3c4c(ccc3nc2-1)OCN(Cc1ccccc1)C4`, for which the pIC50 was 7.40 in the test on KB; 6.96 in the test on HepG2; 6.04 with A2780; 5.80 in the test with Bel-7402; 5.80 in the test with MCF7; 7.10 with A549. The pIC50 with BXPC-3 was 6.68; in test [1], 5.21; in the test on HT-29 it was 7.00.

With `CC[C@@]1(O)C(=O)OCc2c1cc1n(c2=O)Cc2cc3c4c(ccc3nc2-1)OCN(c1ccccc1C)C4`, the pIC50 with KB is 7.22; with HepG2, 6.74; in the test on A2780, 5.37; with Bel-7402, 5.22; in the test with A549, 5.92; with BXPC-3, 6.28. Moreover, the negative logarithm of the IC50 (pIC50) was 5.94 in test [1] and 6.66 with HT-29.

Consider `CC[C@@]1(O)C(=O)OCc2c1cc1n(c2=O)Cc2cc3c4c(ccc3nc2-1)OCN(c1cccc(C)c1)C4`, for which the pIC50 in the test on KB is 7.40; in the test on HepG2, 6.03; in the test on A2780, 6.07; in the test with Bel-7402 it was 5.27; in the test with A549, 6.38; with BXPC-3, 6.24. For the same compound, the negative-log IC50 (pIC50) was 5.15 in [1] and 6.47 in the test with HT-29.

As to `CC[C@@]1(O)C(=O)OCc2c1cc1n(c2=O)Cc2cc3c4c(ccc3nc2-1)OCN(c1ccc(C)cc1)C4`, the pIC50 with KB is 6.47; in the test on A2780 it was 5.67; with Bel-7402, 5.41; with MCF7, 5.79; in the test on A549, 6.24; in the test with BXPC-3 it was 5.69. Besides, the pIC50 in test [1] is 5.03; with HT-29, 6.28.

`CC[C@@]1(O)C(=O)OCc2c1cc1n(c2=O)Cc2cc3c4c(ccc3nc2-1)OCN(c1ccccc1OC)C4`: the pIC50 with KB is 6.54; in the test on HepG2 it was 6.89; with A2780, 5.52; with Bel-7402 it was 5.65; with MCF7, 5.85; in the test on A549, 6.14. Further, the pIC50 was 5.48 in the test with BXPC-3 and 6.51 with HT-29.

As for `CC[C@@]1(O)C(=O)OCc2c1cc1n(c2=O)Cc2cc3c4c(ccc3nc2-1)OCN(c1ccc(F)cc1F)C4`, the negative logarithm of the IC50 (pIC50) is 6.18 with KB; 6.26 in the test with HepG2; 5.68 with A2780; 5.33 in the test with Bel-7402; 5.35 in the test on MCF7; 6.41 in the test on A549. In addition, the negative-log IC50 (pIC50) in the test with BXPC-3 is 5.80; in the test on HT-29 it was 6.21.

Take `CC[C@@]1(O)C(=O)OCc2c1cc1n(c2=O)Cc2cc3c4c(ccc3nc2-1)OCN(c1ccccc1Cl)C4`: the pIC50 was 6.48 with KB; 5.39 with A2780; 4.82 in the test with Bel-7402; 5.70 with MCF7; 6.35 in the test with A549; 6.05 with BXPC-3. In addition, the pIC50 is 4.72 in [1] and 5.98 in the test with HT-29.

With `CC[C@@]1(O)C(=O)OCc2c1cc1n(c2=O)Cc2cc3c4c(ccc3nc2-1)OCN(c1ccc(Cl)cc1)C4`, the pIC50 in the test on KB was 6.64; with HepG2, 6.77; in the test on A2780 it was 6.09; in the test on Bel-7402, 4.79; with MCF7, 5.30; in the test with A549 it was 6.51. Besides, the pIC50 with BXPC-3 was 6.29; with HT-29, 6.68.

Consider `CC[C@@]1(O)C(=O)OCc2c1cc1n(c2=O)Cc2cc3c4c(ccc3nc2-1)OCN(c1ccc(F)c(F)c1F)C4`, for which the pIC50 in the test with KB was 6.55; in the test with A2780 it was 5.97; in the test on Bel-7402, 4.88; in the test with MCF7 it was 5.59; in the test on A549, 6.55; in the test with BXPC-3, 6.92. The pIC50 in the test on HT-29 was 6.21.

In the case of `CC[C@@]1(O)C(=O)OCc2c1cc1n(c2=O)Cc2cc3c4c(ccc3nc2-1)OCN(c1ccc(F)c(Cl)c1)C4`, the pIC50 with KB was 6.21; with HepG2, 6.74; with A2780, 5.51; in the test with Bel-7402, 5.51; in the test with MCF7, 5.02; with A549 it was 6.25. Moreover, the results for the pIC50 in the test with BXPC-3 and in the test with HT-29 were 6.04 and 5.95, respectively.

Turning to `CC[C@@]1(O)C(=O)OCc2c1cc1n(c2=O)Cc2cc3c4c(ccc3nc2-1)OCN(Cc1ccc(F)cc1)C4`, the pIC50 with KB is 7.22; in the test on HepG2, 6.85; in the test with A2780, 4.93; in the test on Bel-7402 it was 5.28; in the test on MCF7 it was 6.19; in the test on A549, 6.92. Moreover, the results for the pIC50 (with BXPC-3; in test [1]; with HT-29) were 5.76, 4.36 and 5.92, respectively.

Turning to `CC[C@@]1(O)C(=O)OCc2c1cc1n(c2=O)Cc2cc3c4c(ccc3nc2-1)OCN(C)C4`, the pIC50 in the test with KB was 6.17; in the test on HepG2, 6.19; in the test on A2780 it was 6.28; in the test with Bel-7402, 5.78; in the test on MCF7, 5.34; in the test on A549, 6.39. Moreover, the negative-log IC50 (pIC50) is 6.32 in the test with BXPC-3, 4.43 in [1] and 6.16 with HT-29.

Turning to `CCCCN1COc2ccc3nc4c(cc3c2C1)Cn1c-4cc2c(c1=O)COC(=O)[C@]2(O)CC`, the pIC50 was 7.05 in the test with KB; 6.46 with HepG2; 5.50 in the test with A2780; 5.40 in the test with Bel-7402; 6.26 with MCF7; 6.70 in the test with A549. Moreover, the pIC50 in the test with BXPC-3 was 6.01; in test [1], 5.00; in the test on HT-29 it was 6.89.

As for `CC[C@@]1(O)C(=O)OCc2c1cc1n(c2=O)Cc2cc3c4c(ccc3nc2-1)OCN(c1ccc(OC)cc1)C4`, the pIC50 with KB was 6.64; in the test with HepG2, 6.92; with A2780, 5.95; in the test on Bel-7402, 5.30; with A549 it was 6.57; with BXPC-3, 6.38. Moreover, the pIC50 in test [1] was 4.84; in the test on HT-29, 6.51.

Take `CC[C@@]1(O)C(=O)OCc2c1cc1n(c2=O)Cc2cc3c4c(ccc3nc2-1)OCN(c1ccccc1)C4`: the pIC50 in the test on KB was 6.17; in the test on HepG2, 7.52; in the test with A2780, 5.46; in the test on Bel-7402 it was 5.15; in the test on MCF7, 5.56; in the test with A549, 6.11. In addition, the pIC50 in the test with BXPC-3 was 6.72; with HT-29 it was 6.32.

As to `CC[C@@]1(O)C(=O)OCc2c1cc1n(c2=O)Cc2cc3ccccc3nc2-1` [CAMPTOTHECIN], the pIC50 in the test on KB was 8.52; in the test with HepG2, 6.89; with A2780, 6.70; in the test with Bel-7402 it was 6.77; in the test on MCF7, 6.70; with A549, 8.00. The pIC50 with BXPC-3 is 6.62; in test [1], 5.48; with HT-29, 7.05.

As to `CC[C@@]1(O)C(=O)OCc2c1cc1n(c2=O)Cc2cc3c(CN(C)C)c(O)ccc3nc2-1` [TOPOTECAN], the pIC50 was 6.66 in the test on KB; 5.47 in the test on A2780; 5.50 in the test with Bel-7402; 5.92 in the test on MCF7; 6.66 in the test on A549; 6.21 in the test on BXPC-3. The pIC50 is 5.00 in test [1] and 6.06 with HT-29.
